In ChEMBL document CHEMBL4043300, “2 H-1,2,3-Triazole-Based Dipeptidyl Nitriles: Potent, Selective, and Trypanocidal Rhodesain Inhibitors by Structure-Based Design” (J Med Chem, 2018):
≈ marks a conversion by molar mass, not a printed value.

Key:
Rhodesain = Rhodesain (Trypanosoma brucei rhodesiense, UniProt Q95PM0); test: Inhibition of Trypanosoma brucei rhodesiense rhodesain using Cbz-Phe-Arg-AMC as substrate by fluorimetric method
Method in brief: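 Fluorescence-based assay run at 25 °C in 50 mM sodium acetate pH 5.5 with 5 mM EDTA, 200 mM NaCl and 0.005% Brij35. IC50 values were converted to Ki with the Cheng-Prusoff equation. Values are the average of two measurements, each done in duplicate.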

[1] = Selectivity index, ratio of Ki for human CatL to Ki for Trypanosoma brucei rhodesiense rhodesain
Method in brief: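 Ki(hCatL)/Ki(RD). Fluorimetric assays at 25 °C: RD in 50 mM sodium acetate pH 5.5; hCatL in 50 mM Tris pH 6.5; both buffers with 5 mM EDTA, 200 mM NaCl, 0.005% Brij35. Ki derived from IC50 by Cheng-Prusoff. Each value is the mean of two measurements, each done in duplicate.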

Procathepsin L = Procathepsin L (Homo sapiens, UniProt P07711); test: Inhibition of human CatL using Cbz-Phe-Arg-AMC as substrate measured over 30 mins by fluorimetric method
Method in brief: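 Human cathepsin L in a fluorimetric assay in 50 mM Tris pH 6.5, 5 mM EDTA, 200 mM NaCl, 0.005% Brij35 at 25 °C. Ki was calculated from IC50 by Cheng-Prusoff. Value is the average of two measurements, each in duplicate.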

[2] = tested on: Trypanosoma brucei rhodesiense; test: Antitrypanosomal activity against bloodstream form of Trypanosoma brucei rhodesiense STIB 900 assessed as parasite growth inhibition after 72 hrs by Alamar blue assay; type: functional; settings: STIB 900, 72 h
Method in brief: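 Standard 72 h growth-inhibition assay with STIB 900 bloodstream trypomastigotes and Alamar Blue read-out. Value is the mean of at least 2 measurements.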

[3] = Solubility of the compound at pH 6.5 by LYSA; type: physicochemical; settings: buffer
Method in brief: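 Lyophilization solubility assay at pH 6.5.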

L6 = test: Cytotoxicity against rat L6 cells after 72 hrs by Alamar blue assay; type: cell-based; settings: L6, 72 h
Method in brief: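 Rat skeletal myoblast L6 cells in an Alamar Blue growth-inhibition assay. Value is the mean of at least 2 measurements.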

[4] = tested on: Trypanosoma brucei rhodesiense; test: Antitrypanosomal activity against bloodstream form of Trypanosoma brucei rhodesiense STIB 900 infected in NMRI mouse assessed as reduction of parasitemia at 50 mg/kg, po administered for 3 consecutive days starting 1 day post infection measured at 24 hrs post last dose relative to control; type: functional; design: scale not given: the % may be the effect or the level left
Method in brief: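 Female mice infected with STIB900 were dosed orally at 50 mg/kg/day on three consecutive days, starting 1 day post-infection. Compound was in 100% DMSO diluted 10-fold in distilled water, given at 0.1 mL/10 g. Tail-blood parasitaemia was measured 24 h after the last dose versus 4 untreated infected controls. Values are means of 2 mice.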

[5] = Octanol-water intrinsic distribution co-efficient, log D of the compound at 100 uM at pH 7.4 after 16 to 22 hrs by CAMDIS assay; type: physicochemical
Method in brief: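 Octanol/aqueous buffer (pH 7.4) intrinsic distribution coefficient measured in the CAMDIS carrier-mediated distribution system.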

[6] = Selectivity index, ratio of IC50 for rat L6 cells to IC50 for bloodstream form of Trypanosoma brucei rhodesiense STIB 900; type: toxicity; settings: read-out: Ratio IC50
Method in brief: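 Ratio of L-6 rat skeletal myoblast IC50 to T. b. rhodesiense STIB 900 bloodstream trypomastigote IC50, both from Alamar Blue growth-inhibition assays. Each IC50 is the mean of at least 2 measurements.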

Rhodesain, sequence (Q95PM0 whole entry): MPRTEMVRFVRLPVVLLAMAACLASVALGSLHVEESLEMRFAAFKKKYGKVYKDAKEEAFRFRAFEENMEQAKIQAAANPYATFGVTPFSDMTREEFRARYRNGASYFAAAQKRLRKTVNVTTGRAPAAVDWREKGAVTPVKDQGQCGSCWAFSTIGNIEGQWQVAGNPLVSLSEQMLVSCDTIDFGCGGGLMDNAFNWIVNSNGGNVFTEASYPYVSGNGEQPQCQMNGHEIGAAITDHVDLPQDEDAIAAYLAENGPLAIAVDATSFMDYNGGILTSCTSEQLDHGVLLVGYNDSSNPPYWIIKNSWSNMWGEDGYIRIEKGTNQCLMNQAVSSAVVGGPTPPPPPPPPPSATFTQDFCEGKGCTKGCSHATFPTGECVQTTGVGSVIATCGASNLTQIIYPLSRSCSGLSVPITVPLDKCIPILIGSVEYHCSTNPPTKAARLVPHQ
Procathepsin L, sequence (P07711 whole entry): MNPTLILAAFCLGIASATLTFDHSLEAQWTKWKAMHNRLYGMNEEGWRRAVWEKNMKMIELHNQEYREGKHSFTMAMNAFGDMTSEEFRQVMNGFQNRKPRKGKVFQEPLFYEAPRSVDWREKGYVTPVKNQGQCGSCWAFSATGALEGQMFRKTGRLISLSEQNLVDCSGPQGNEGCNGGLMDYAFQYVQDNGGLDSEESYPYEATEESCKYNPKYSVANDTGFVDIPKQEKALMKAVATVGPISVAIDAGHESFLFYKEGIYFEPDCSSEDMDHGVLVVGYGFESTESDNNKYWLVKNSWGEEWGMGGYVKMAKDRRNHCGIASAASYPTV

| Structure (SMILES) | Ki (Rhodesain) [nM] | Ratio Ki [1] | Ki (Procathepsin L) [nM] | IC50 [2] [nM] | solubility [3] [µg/mL] | IC50 (L6) [nM] | Activity [4] [%] | logD at 100 µM [5] | selectivity ratio [6] |
| --- | --- | --- | --- | --- | --- | --- | --- | --- | --- |
| N#CC1(NC(=O)[C@H](Cc2ccccc2Cl)NC(=O)c2cnn(-c3ccc(F)cc3)n2)CC1 | 7.4 to 597 | 18 to 507 | – | – | – | – | – | – | – |
| N#Cc1ccccc1C[C@H](NC(=O)c1cnn(-c2ccc(F)cc2)n1)C(=O)NC1(C#N)CC1 | 7.4 to 597 | 18 to 507 | – | – | – | – | – | – | – |
| COCCOc1ccc(C[C@H](NC(=O)c2cnn(-c3ccc(F)cc3)n2)C(=O)NC2(C#N)CC2)cc1Cl | 9 to 16 | 18 to 507 | 181 to 314 | 27 to 190 | – | – | – | – | – |
| CSc1ccc(-n2ncc(C(=O)N[C@@H](Cc3ccc(OC(F)(F)F)c(Cl)c3)C(=O)NC3(C#N)CC3)n2)cc1 | 19 | 59 | 1120 | 67 | < 0.3 | > 10000 | – | – | – |
| CSc1ccc(OCc2ncc([N+](=O)[O-])n2C)cc1 [FEXINIDAZOLE] | – | – | – | 1710 to 2930 | – | – | – | – | – |
| N#CC1(NC(=O)[C@H](Cc2ccc(Cl)c(Cl)c2)NC(=O)c2cnn(C3COC3)n2)CC1 | 33 | 2.4 | 78 | 8 | – | > 100000 | 45.3 | – | – |
| N#CC1(NC(=O)[C@H](Cc2ccc(OC(F)(F)F)c(Cl)c2)NC(=O)c2cnn(C3CC(F)(F)C3)n2)CC1 | 41 | 1.5 | 76 | 9 | 2.2 (≈ 4.13 µM) | 50000 | – | 3.89 | 5560 |
| N#CC1(NC(=O)[C@H](Cc2ccc(OCc3ccccc3)cc2)NC(=O)c2cnn(-c3ccc(F)cc3)n2)CC1 | 17 | 87 | 1470 | 19 | < 0.3 | > 10000 | – | – | – |
| N#CC1(NC(=O)[C@H](Cc2ccccc2C(F)(F)F)NC(=O)c2cnn(-c3ccc(F)cc3)n2)CC1 | 7.4 to 597 | 18 to 507 | – | – | – | – | – | – | – |
| N#CC1(NC(=O)[C@H](Cc2ccc(OCC3CCC3)c(Cl)c2)NC(=O)c2cnn(-c3ccc(F)cc3)n2)CC1 | 16 | 20 | 314 | 27 | < 0.3 | 7600 | – | – | 281 |
| N#CC1(NC(=O)[C@H](Cc2ccc(Cl)c(Cl)c2)NC(=O)c2cnn(C3CCOCC3)n2)CC1 | 4 | 23 | 93 | 23 | – | > 100000 | – | – | – |
| N#CC1(NC(=O)[C@H](Cc2cccc(Cl)c2)NC(=O)c2cnn(-c3ccc(F)cc3)n2)CC1 | 7.4 to 597 | 18 to 507 | – | – | – | – | – | – | – |
| N#CC1(NC(=O)[C@H](Cc2ccccc2)NC(=O)c2cnn(-c3ccc(F)cc3)n2)CC1 | 7.4 to 597 | 18 to 507 | – | – | – | – | – | – | – |
| N#CC1(NC(=O)[C@H](Cc2ccc(OC(F)(F)F)c(Cl)c2)NC(=O)c2cnn(-c3ccc(Cl)cc3)n2)CC1 | 10 | 47 | 467 | 22 | < 0.3 | 8300 | – | – | 377 |
| CC(C)C[C@H](NC(=O)c1cnn(-c2ccc(F)cc2)n1)C(=O)NC1(C#N)CC1 | 23 | 18 to 507 | – | 2200 | 42 (≈ 109 µM) | – | – | 3.3 | – |
